Assay outcomes deposited in PubChem BioAssay by several laboratories.
This is a sample that favours compounds with a hit; in the whole collection about 2% have one here.
Rpn11 inh: blocks the human proteasome subunit Rpn11; O00487; human 26S proteasome, Ub4-pepOG fluorescence polarization; 20S core pre-blocked with epoxomicin; inhibition, % at 20 µM; 360,000 tested, 0.59% active; AID 588493;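 active means inhibition at 20 µM, scaled to each plate's controls, above about 33%, limit read from the data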
ATG4B inh: inhibitors of human ATG4B cysteine protease; ATG4B cleavage of LC3-PLA2, NBD-HPC fluorescence, 1 h; 340,000 tested, 0.51% active; AID 504462; inhibition, % at 8.33 µM; Q9Y4P1
SENP1 FRET inh: SENP1 (human) catalytic domain inhibition | 360,000 tested, 0.21% active | inhibition, % at 10 µM | Q9P0U3 | recombinant SENP1 catalytic domain, CyPet-SUMO1-YPet FRET cleavage;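 active means inhibition at least 30% at 10 µM, raw YFP signal under a set limit, fluorescence ratio 0.5 to 1.5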;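 further: 0% = enzyme with DMSO and 100% = no enzyme wells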
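Test system: hSENP1 catalytic domain, recombinant; Amount: 20 pM final SENP1 enzyme; Medium: Tris pH 8 buffer plus EDTA, NaCl, BME, BSA, NP40, catalase; Schedule: 50 min enzyme reaction, room temperature, light-protected; Technique: FRET fluorescence in CFP and YFP emission channels; Controls: no-enzyme wells low, DMSO-plus-enzyme wells high control.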
HNF4A DNA FP: change in binding of human HNF4 alpha to DNA; P41235; HNF4a-FITC DNA binding, fluorescence polarization, 1 h; activity change, % at 10 µM; 360,000 tested, 0.3% active; in the data active means activity change above about 30%, passing the limit was not always enough
CSN deneddyl inh: CSN deneddylation inhibition. Q92905. Purified CSN, SCF-Nedd8-OG deneddylation, fluorescence polarization. inhibition, % at 12.5 µM. 360,000 tested, 0.38% active. AID 651999;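 active means pattern-corrected inhibition above about 35%, with an unprinted fluorescence ratio check between 0.5 and 1.5, limit read from the data, passing the limit was not always enough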;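 further: 0% = enzyme with substrate and 100% = substrate without enzyme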
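Material: human Csn5 produced in HEK293T cells; Input: enzyme 0.24 nM; Reagent: SCFSkp2-Nedd8OG substrate at 10 nM final; Dosing: 12.5 µM compound; Incubation: 90 min reaction at room temperature; Detection: fluorescence polarization of the substrate; Evaluation: % inhibition of substrate cleavage by Csn5; Control set: substrate-only high control, full reaction low control.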
TPT1 inh: inhibitors of Candida albicans tRNA 2'-phosphotransferase TPT1; recombinant caTPT1, FP RNA substrate dephosphorylation; inhibition, % at 5 µM; 300,000 tested, 0.81% active;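 active means inhibition above the mean of all tested compounds plus 3 SD, set per screening campaign, cut at about 24% in these data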;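 further: plate controls were DMSO alone for no effect and ferristatin control at 100 nM for full effect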
Rpn11 inh conf: confirmation of human proteasome Rpn11 inhibitors; 1,900 tested, 29% active; shares compounds with Rpn11 inh; purified human 26S proteasome, Ub4-pepOG fluorescence polarization; proteasome pretreated with epoxomicin; inhibition, % at 20 µM
MMP-2 inh: counter-screen for RPN11 inhibitors: inhibition of human MMP-2; AID 602330; inhibition, % at 20 µM; recombinant MMP-2, FRET peptide cleavage fluorescence; 1,900 tested, 4% active; shares compounds with Rpn11 inh;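 further: human MMP-2 activated beforehand with APMA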
Target sequence (P08253 whole entry, looked up): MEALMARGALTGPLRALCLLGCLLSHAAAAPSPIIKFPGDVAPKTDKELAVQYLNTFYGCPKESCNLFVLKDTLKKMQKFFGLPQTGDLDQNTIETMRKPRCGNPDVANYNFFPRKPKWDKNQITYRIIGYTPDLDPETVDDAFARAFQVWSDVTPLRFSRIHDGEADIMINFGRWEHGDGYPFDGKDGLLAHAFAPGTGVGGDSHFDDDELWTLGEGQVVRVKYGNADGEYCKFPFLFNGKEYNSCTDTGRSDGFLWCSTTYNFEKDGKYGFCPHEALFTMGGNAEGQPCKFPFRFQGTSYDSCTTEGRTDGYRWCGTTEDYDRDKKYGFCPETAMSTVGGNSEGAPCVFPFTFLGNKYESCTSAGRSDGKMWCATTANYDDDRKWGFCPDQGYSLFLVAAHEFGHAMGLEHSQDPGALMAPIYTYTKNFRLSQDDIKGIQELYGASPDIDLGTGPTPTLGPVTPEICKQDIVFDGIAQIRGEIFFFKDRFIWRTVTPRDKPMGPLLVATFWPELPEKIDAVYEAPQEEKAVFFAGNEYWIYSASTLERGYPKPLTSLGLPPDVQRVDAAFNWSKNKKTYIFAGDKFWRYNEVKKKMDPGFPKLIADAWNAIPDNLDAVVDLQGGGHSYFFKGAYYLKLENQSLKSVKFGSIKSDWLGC
Thrombin inh: thrombin (bovine) inhibition counter-screen | shares compounds with Rpn11 inh | bovine thrombin cleavage of Ub4-pepOG, fluorescence polarization | inhibition, % at 20 µM | 1,900 tested, 13% active | AID 602333;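 active means mean inhibition at least 40% at 20 µM, or signal 3 deviations below plate average, so some actives read negative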;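 further: plate controls were thrombin with DMSO for no effect and buffer wells lacking thrombin for full effect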
Active calls of the source: *. Unless noted, no stated cut-off is given here; in the data, active means inhibition above about 40%; inactive means the rest.

`Cc1cccn2c(=O)c3cc(C(=O)N4CCC5(CC4)OCCO5)n(C)c3nc12` gave Rpn11 inh 69.4*, ATG4B inh 3.8, SENP1 FRET inh -29.3, HNF4A DNA FP -0.5, CSN deneddyl inh -5.7, TPT1 inh -4.0, Rpn11 inh conf -7.5, MMP-2 inh -2.8 and Thrombin inh -8.4.
Screening CCOP(=O)(OCC)/C(C#N)=C/c1ccoc1 returned Rpn11 inh 53.8*, ATG4B inh -1.6, SENP1 FRET inh -1.4, HNF4A DNA FP 10.0, CSN deneddyl inh 6.8, Rpn11 inh conf 0.2, MMP-2 inh -60.1 and Thrombin inh -9.4.
`COCCCNP1(=O)OCC(C)([N+](=O)[O-])CO1` (configuration not stated) gave Rpn11 inh -0.8, ATG4B inh -0.9, SENP1 FRET inh 5.0, HNF4A DNA FP -2.8 and CSN deneddyl inh -2.6.
Screening COc1ccc(CC(=O)C2C(=O)N(C)c3ccccc32)cc1OC (configuration not stated) returned Rpn11 inh 2.3, ATG4B inh 6.3, SENP1 FRET inh -1.5, HNF4A DNA FP -3.4 and CSN deneddyl inh 0.1.
CCCCCSc1cc(OC)c(CCNC)cc1OC was read as Rpn11 inh 138.3*, ATG4B inh 7.7, SENP1 FRET inh -2.0, HNF4A DNA FP -6.6, CSN deneddyl inh -4.0, TPT1 inh -1.7, Rpn11 inh conf 12.7, MMP-2 inh -21.0 and Thrombin inh 2.0.
`COC(=O)C1=C(c2ccccc2OCc2ccccc2)C[C@@H]2CC[C@H]1N2C(=O)NCc1ccc([N+](=O)[O-])cc1` gave Rpn11 inh 3.1, ATG4B inh 3.7, SENP1 FRET inh 3.7, HNF4A DNA FP 3.3 and CSN deneddyl inh -2.1.
For COc1ccc(CCn2c(O)c(C=Nc3ccccc3F)c(=O)[nH]c2=O)cc1OC the results were Rpn11 inh 34.8*, ATG4B inh -6.5, SENP1 FRET inh 0.1, HNF4A DNA FP 3.1, CSN deneddyl inh 10.7, TPT1 inh 17.1, Rpn11 inh conf -2.0, MMP-2 inh -31.1 and Thrombin inh 0.9.
Screening Cc1cccc(CN2CCN(CC(=O)N3CCC4(CC3)OCCO4)C2=O)c1 returned Rpn11 inh 80.8*, ATG4B inh -16.9, SENP1 FRET inh 4.2, HNF4A DNA FP 4.6, CSN deneddyl inh -0.7, TPT1 inh -7.6, Rpn11 inh conf -17.9, MMP-2 inh -3.1 and Thrombin inh -13.6.
CC(C)n1c(=O)c(C=Nc2ccc(F)cc2)c(O)n(Cc2ccco2)c1=O was read as Rpn11 inh 8.8, ATG4B inh -7.2, SENP1 FRET inh -5.8, HNF4A DNA FP 3.2, CSN deneddyl inh 6.0 and TPT1 inh 2.6.
For COc1ccc(N2C(=O)/C(=C/c3cccs3)C(=O)NC2=S)cc1 the results were Rpn11 inh 7.4, ATG4B inh -10.0, SENP1 FRET inh -0.8, HNF4A DNA FP 0.9, CSN deneddyl inh 0.0 and TPT1 inh 1.8.
`Cc1ccc(/C=C2\C(=O)NC(=S)N(c3ccc(F)cc3)C2=O)o1` gave Rpn11 inh 41.3*, ATG4B inh 4.9, SENP1 FRET inh -11.6, HNF4A DNA FP 24.8, CSN deneddyl inh 26.4, Rpn11 inh conf 44.2*, MMP-2 inh 54.9* and Thrombin inh 56.6*.
`Cc1ccc(N2C(=O)/C(=C/N3CCN(C(=O)c4ccco4)CC3)C(=O)NC2=S)cc1C` gave Rpn11 inh 88.3*, ATG4B inh 5.4, SENP1 FRET inh -4.8, HNF4A DNA FP 2.4, CSN deneddyl inh 15.0, TPT1 inh 17.2, Rpn11 inh conf 10.5, MMP-2 inh 7.3 and Thrombin inh -0.9.
For C=Cc1ccc(Cn2c(C(=O)O)c(C=O)c3ccccc32)cc1 the results were Rpn11 inh 37.8*, ATG4B inh 9.2, SENP1 FRET inh 8.6, HNF4A DNA FP 3.2, CSN deneddyl inh 13.7, TPT1 inh 8.2, Rpn11 inh conf 154.8*, MMP-2 inh -2.2 and Thrombin inh 60.4*.
COc1ccc(C(Nc2ccccc2)P(=O)(Oc2ccccc2)Oc2ccccc2)cc1 (configuration not stated) was read as Rpn11 inh -1.2, ATG4B inh 2.1, SENP1 FRET inh 0.6, HNF4A DNA FP -0.4, CSN deneddyl inh -9.8 and TPT1 inh -1.5.
For CN1C(=O)C(=Cc2ccc(SC3CCCCC3)o2)C(=O)N(C)C1=O the results were Rpn11 inh 10.0, ATG4B inh -4.2, SENP1 FRET inh 9.1, HNF4A DNA FP -2.6, CSN deneddyl inh 6.7 and TPT1 inh 8.1.
Screening O=C1NC(=O)N(c2ccc(Cl)cc2)C(=O)/C1=C/c1coc2ccc(O)cc2c1=O returned Rpn11 inh 53.6*, ATG4B inh 23.4, SENP1 FRET inh -18.6, HNF4A DNA FP 1.1, CSN deneddyl inh 14.3, TPT1 inh 10.9, Rpn11 inh conf -19.0, MMP-2 inh 5.6 and Thrombin inh -11.2.
`CC(C)n1c(=O)c(C=Nc2ccc(Cl)cc2)c(O)n(Cc2ccco2)c1=O` gave TPT1 inh 22.0.
`CC(C)OCCCNC(=O)c1c(N)n(CC2CCCO2)c2nc3ccccc3nc12` (configuration not stated) gave Rpn11 inh 45.1*, ATG4B inh -25.4, SENP1 FRET inh -24.3, HNF4A DNA FP 5.5, CSN deneddyl inh 35.6*, TPT1 inh 2.8, Rpn11 inh conf 7.0, MMP-2 inh -12.6 and Thrombin inh 4.5.
CC(C)NP(=O)(NC(C)C)OP(=O)(NC(C)C)NC(C)C was read as Rpn11 inh -5.7, ATG4B inh 4.1, SENP1 FRET inh 0.1, HNF4A DNA FP 3.1, CSN deneddyl inh -6.2 and TPT1 inh -3.1.
CCOC(=O)c1c(/N=C/c2c(O)n(-c3cccc(C)c3)c(=O)[nH]c2=O)sc2c1CCCC2 was read as Rpn11 inh 32.5, ATG4B inh -1.4, SENP1 FRET inh -27.3, HNF4A DNA FP 25.1, CSN deneddyl inh -0.2 and TPT1 inh 17.4.
O=c1[nH]c(=O)n(Cc2ccccc2)c(O)c1/C=N/NCCO was read as Rpn11 inh 47.0*, ATG4B inh -10.8, SENP1 FRET inh -47.0, HNF4A DNA FP 18.6, CSN deneddyl inh 19.1, TPT1 inh 23.7, Rpn11 inh conf 39.0, MMP-2 inh -32.5 and Thrombin inh 24.8.
